Measurements as given in ChEMBL document CHEMBL4229344 (Eur J Med Chem, 2018).
The source made the active and inactive calls. The calls are words filed in the database; no cut-off is given here.

How the values were obtained:
[1] = target: Tyrosine-protein kinase ABL2 (Homo sapiens) (UniProt P42684); assay: Binding affinity to wild-type human ABL2 (A248 to G542 residues) expressed in bacterial expression system assessed as residual binding level at 1 uM by Kinomescan method relative to control
Method in brief: (§1)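 KINOMEscan competition binding against 468 purified kinases/mutants, test compound at 1 µM; residual binding relative to control.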

[2] = target: cAMP-dependent protein kinase catalytic subunit beta (Homo sapiens) (UniProt P22694); assay: Binding affinity to wild-type human full length PKAC-beta (M1 to F351 residues) expressed in bacterial expression system assessed as residual binding level at 1 uM by Kinomescan method relative to control
Method in brief: (§2)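 Single-concentration KINOMEscan (DiscoverX) binding screen at 1 μM against a panel of 468 purified kinases and mutants. The read-out is binding relative to control.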

[3] = target: Serine/threonine-protein kinase 16 (Homo sapiens) (UniProt O75716); assay: Binding affinity to wild-type human partial length STK16 (G11 to I305 residues) expressed in bacterial expression system assessed as residual binding level at 1 uM by Kinomescan method relative to control
[4] = target: Angiopoietin-1 receptor (Homo sapiens) (UniProt Q02763); assay: Binding affinity to wild-type human partial length TIE2 (N804 to T1112 residues) expressed in bacterial expression system assessed as residual binding level at 1 uM by Kinomescan method relative to control
[5] = target: Cyclin-dependent kinase-like 1 (Homo sapiens) (UniProt Q00532); assay: Binding affinity to wild-type human full length CDKL1 (M1 to I358 residues) expressed in mammalian expression system assessed as residual binding level at 1 uM by Kinomescan method relative to control
Chain of Cyclin-dependent kinase-like 1 (Homo sapiens) (Q00532 whole entry, the tested form may be a part): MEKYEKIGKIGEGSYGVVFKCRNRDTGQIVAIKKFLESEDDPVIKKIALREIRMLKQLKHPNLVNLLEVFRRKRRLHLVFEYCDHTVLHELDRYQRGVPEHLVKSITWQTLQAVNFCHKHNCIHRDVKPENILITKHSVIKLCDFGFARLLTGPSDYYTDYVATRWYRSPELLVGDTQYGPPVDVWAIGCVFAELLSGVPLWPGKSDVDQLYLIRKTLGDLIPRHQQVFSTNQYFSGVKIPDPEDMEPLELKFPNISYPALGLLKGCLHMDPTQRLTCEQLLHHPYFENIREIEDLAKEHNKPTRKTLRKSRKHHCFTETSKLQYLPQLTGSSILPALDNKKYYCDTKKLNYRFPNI
Method in brief: (§3)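 Single-concentration (1 μM) competition-binding screen run by KINOMEscan against a panel of 468 purified kinases and mutants. The read-out is the relative binding activity of the test compound to each kinase.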

[6] = target: Mitogen-activated protein kinase 6 (Homo sapiens) (UniProt Q16659); assay: Binding affinity to wild-type human partial length ERK3 (M1 to P413 residues) expressed in bacterial expression system assessed as residual binding level at 1 uM by Kinomescan method relative to control
Method in brief: (§4)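 Kinome-wide competition binding screen against a panel of 468 purified kinases/mutants, with the test compound at a single concentration of 1 μM. Read-out is the relative binding activity of each kinase in the presence of compound.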

[7] = AUC (0 to t) in Sprague-Dawley rat at 10 mg/kg, po; type: ADME, organism-based; details: in vivo
Method in brief: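 Male Sprague-Dawley rats (6–8 weeks) fasted overnight, dosed IV or orally; compound dissolved in 5% DMSO/40% PEG400/55% saline (dosing solution 1 mg/mL). Blood (~0.2 mL) from jugular vein into heparin; IV sampling 1 min–8 h, oral 5 min–24 h. Plasma separated by centrifugation at 2–8 °C, stored at −80 °C until analysis.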

[8] = target: Epidermal growth factor receptor (Homo sapiens) (UniProt P00533); assay: Binding affinity to human partial length EGFR E746-A750del mutant expressed in bacterial expression system assessed as residual binding level at 1 uM by Kinomescan method relative to control
Method in brief: (§5)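 Kinome-wide single-concentration binding screen (KINOMEscan) at 1 μM against a panel of 468 purified kinases and mutants. Read-out is relative binding of each kinase compared with control. Selectivity across the panel was summarised as an S(10) score.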

[9] = target: Tyrosine-protein kinase BTK (Homo sapiens) (UniProt Q06187); assay: Binding affinity to wild-type human full length BTK (M1 to S659 residues) expressed in mammalian expression system assessed as residual binding level at 1 uM by Kinomescan method relative to control; method in brief: as §3
[10] = test system: Epidermal growth factor receptor (Homo sapiens), P00533 [T790M]; assay: Binding affinity to human partial length EGFR T790M mutant (R669 to G1022 residues) expressed in mammalian expression system assessed as residual binding level at 1 uM by Kinomescan method relative to control; method in brief: as §5
[11] = target: Activin receptor type-2B (Homo sapiens) (UniProt Q13705); assay: Binding affinity to wild-type human ACVR2B (H169 to D504 residues) expressed in bacterial expression system assessed as residual binding level at 1 uM by Kinomescan method relative to control; method in brief: as §1
[12] = target: T1, Platelet-derived growth factor receptor alpha (Homo sapiens, UniProt P16234); assay: Inhibition of PDGFRalpha in human EOL-1 cells assessed as decrease in STAT5 phosphorylation at Y694 residue after 2 hrs in presence of PDGF-AA by Western blot analysis; type: cell-based
T1 sequence (P16234 whole entry, the tested form may be a part): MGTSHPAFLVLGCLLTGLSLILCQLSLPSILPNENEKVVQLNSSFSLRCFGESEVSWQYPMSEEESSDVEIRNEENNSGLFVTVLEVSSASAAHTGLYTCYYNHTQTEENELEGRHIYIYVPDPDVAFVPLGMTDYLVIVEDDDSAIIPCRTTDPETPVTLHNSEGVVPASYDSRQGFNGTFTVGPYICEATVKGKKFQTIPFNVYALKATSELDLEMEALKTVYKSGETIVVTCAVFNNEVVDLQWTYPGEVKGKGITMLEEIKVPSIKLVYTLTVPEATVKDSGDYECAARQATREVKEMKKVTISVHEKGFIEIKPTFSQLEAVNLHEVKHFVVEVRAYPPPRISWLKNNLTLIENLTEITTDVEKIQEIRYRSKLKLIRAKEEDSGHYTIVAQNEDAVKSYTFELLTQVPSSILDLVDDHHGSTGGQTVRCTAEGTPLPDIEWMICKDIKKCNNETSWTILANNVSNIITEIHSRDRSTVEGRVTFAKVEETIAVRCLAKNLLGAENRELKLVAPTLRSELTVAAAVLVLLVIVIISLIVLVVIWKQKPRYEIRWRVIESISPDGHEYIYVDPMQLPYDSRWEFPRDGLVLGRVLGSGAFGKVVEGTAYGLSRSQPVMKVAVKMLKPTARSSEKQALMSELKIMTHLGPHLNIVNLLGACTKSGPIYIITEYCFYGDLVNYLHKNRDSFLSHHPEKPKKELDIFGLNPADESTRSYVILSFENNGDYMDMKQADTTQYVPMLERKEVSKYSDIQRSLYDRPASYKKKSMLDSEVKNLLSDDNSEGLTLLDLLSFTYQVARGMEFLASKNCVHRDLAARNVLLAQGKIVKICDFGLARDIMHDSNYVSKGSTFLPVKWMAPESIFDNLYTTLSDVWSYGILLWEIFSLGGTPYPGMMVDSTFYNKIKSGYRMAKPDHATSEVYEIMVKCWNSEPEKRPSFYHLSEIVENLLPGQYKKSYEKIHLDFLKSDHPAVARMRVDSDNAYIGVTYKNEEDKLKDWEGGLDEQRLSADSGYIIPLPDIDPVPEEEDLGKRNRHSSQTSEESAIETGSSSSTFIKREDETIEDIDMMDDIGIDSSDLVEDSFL

[13] = target: Ankyrin repeat and protein kinase domain-containing protein 1 (Homo sapiens) (UniProt Q8NFD2); assay: Binding affinity to wild-type human partial length ANKK1 (M1 to A305 residues) expressed in mammalian expression system assessed as residual binding level at 1 uM by Kinomescan method relative to control; method in brief: as §2
Chain of Ankyrin repeat and protein kinase domain-containing protein 1 (Homo sapiens) (Q8NFD2 whole entry, the tested form may be a part): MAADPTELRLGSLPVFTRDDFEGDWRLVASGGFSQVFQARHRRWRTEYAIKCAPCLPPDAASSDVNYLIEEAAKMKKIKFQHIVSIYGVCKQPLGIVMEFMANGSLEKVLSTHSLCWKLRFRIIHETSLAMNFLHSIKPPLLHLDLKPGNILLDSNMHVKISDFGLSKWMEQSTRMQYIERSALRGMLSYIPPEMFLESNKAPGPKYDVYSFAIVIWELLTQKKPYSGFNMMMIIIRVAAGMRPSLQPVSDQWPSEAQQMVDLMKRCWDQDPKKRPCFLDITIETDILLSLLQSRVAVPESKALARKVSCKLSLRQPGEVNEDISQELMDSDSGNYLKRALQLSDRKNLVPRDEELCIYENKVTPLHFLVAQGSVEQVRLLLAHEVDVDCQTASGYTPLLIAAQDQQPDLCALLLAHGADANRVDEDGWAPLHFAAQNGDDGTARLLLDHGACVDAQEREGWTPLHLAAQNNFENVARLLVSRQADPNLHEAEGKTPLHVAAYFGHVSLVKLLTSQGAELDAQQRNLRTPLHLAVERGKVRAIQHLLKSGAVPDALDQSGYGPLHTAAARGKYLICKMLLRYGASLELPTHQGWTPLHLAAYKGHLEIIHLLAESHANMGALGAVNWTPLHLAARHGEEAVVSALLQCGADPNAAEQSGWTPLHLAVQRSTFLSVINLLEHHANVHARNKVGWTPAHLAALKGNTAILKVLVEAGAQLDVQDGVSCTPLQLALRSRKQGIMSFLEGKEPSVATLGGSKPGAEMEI

[14] = target: Serine/threonine-protein kinase TBK1 (Homo sapiens) (UniProt Q9UHD2); assay: Binding affinity to wild-type human full length TBK1 (M1 to L729 residues) expressed in mammalian expression system assessed as residual binding level at 1 uM by Kinomescan method relative to control; method in brief: as §2
Chain of Serine/threonine-protein kinase TBK1 (Homo sapiens) (Q9UHD2 whole entry, the tested form may be a part): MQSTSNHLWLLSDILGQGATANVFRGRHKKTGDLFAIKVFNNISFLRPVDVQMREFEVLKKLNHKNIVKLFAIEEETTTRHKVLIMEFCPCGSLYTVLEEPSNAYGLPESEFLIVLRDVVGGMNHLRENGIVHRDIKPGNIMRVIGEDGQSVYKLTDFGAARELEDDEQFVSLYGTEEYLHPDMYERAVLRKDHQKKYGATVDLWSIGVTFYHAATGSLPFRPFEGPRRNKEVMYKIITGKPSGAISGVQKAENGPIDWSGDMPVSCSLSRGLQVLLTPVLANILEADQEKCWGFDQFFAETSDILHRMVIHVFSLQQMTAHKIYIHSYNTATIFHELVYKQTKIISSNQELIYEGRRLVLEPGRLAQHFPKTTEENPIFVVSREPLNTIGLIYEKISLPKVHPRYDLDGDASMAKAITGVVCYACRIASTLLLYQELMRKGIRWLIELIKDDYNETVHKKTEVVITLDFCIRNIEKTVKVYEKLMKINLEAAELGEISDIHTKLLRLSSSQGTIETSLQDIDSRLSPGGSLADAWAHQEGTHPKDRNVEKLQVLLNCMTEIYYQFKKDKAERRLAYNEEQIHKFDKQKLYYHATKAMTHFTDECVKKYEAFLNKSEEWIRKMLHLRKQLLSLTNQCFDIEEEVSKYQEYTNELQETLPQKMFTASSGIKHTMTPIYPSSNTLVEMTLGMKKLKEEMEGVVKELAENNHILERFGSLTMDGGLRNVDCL

[15] = Tmax in Sprague-Dawley rat at 10 mg/kg, po; type: ADME, organism-based; details: in vivo
Method in brief: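 Male Sprague-Dawley rats, 6–8 weeks old and fasted overnight, dosed IV at 1 mg/kg or PO at 10 mg/kg. Formulation was 5% DMSO/40% PEG400/55% saline (1 mg/mL). Jugular blood collected on heparin from 1 min to 8 h (IV) or 5 min to 24 h (PO). Plasma separated by centrifugation at 2–8 °C and stored at −80 °C.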

[16] = target: Casein kinase I isoform alpha (Homo sapiens) (UniProt P48729); assay: Binding affinity to wild-type human partial length CSNK1A1 (M1 to L450 residues) expressed in mammalian expression system assessed as residual binding level at 1 uM by Kinomescan method relative to control; method in brief: as §4
Chain of Casein kinase I isoform alpha (Homo sapiens) (P48729 2-337 limits assumed): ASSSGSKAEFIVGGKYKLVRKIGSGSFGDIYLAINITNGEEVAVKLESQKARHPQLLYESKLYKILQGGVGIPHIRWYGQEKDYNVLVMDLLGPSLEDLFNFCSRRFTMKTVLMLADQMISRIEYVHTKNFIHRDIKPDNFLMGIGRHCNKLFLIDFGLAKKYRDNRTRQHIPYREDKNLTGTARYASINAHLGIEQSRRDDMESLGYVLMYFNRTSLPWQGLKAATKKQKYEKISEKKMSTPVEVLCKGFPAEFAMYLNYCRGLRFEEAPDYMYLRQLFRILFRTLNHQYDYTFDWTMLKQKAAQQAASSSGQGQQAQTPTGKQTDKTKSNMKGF

[17] = target: Dual specificity mitogen-activated protein kinase kinase 5 (Homo sapiens) (UniProt Q13163); assay: Binding affinity to wild-type human partial length MEK5 (L98 to P448 residues) expressed in mammalian expression system assessed as residual binding level at 1 uM by Kinomescan method relative to control
Chain of Dual specificity mitogen-activated protein kinase kinase 5 (Homo sapiens) (Q13163 whole entry, the tested form may be a part): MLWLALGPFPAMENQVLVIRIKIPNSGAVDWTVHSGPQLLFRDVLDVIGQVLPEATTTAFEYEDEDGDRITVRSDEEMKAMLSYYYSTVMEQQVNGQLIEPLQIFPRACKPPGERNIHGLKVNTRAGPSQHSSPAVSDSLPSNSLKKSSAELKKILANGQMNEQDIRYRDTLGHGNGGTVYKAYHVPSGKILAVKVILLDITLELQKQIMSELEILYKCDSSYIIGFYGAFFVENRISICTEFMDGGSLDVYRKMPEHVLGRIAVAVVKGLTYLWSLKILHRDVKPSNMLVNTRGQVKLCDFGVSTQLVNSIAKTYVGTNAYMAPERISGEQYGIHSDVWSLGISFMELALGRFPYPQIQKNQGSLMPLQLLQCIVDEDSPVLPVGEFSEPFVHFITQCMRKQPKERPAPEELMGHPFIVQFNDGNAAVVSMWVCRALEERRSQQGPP

[18] = target: Calcium/calmodulin-dependent protein kinase type 1B (Homo sapiens) (UniProt Q6P2M8); assay: Binding affinity to wild-type human partial length CAMK1B (W9 to A311 residues) expressed in mammalian expression system assessed as residual binding level at 1 uM by Kinomescan method relative to control
[19] = target: Protein kinase C eta type (Homo sapiens) (UniProt P24723); assay: Binding affinity to wild-type human partial length PRKCH (S324 to P683 residues) expressed in bacterial expression system assessed as residual binding level at 1 uM by Kinomescan method relative to control
Chain of Protein kinase C eta type (Homo sapiens) (P24723 whole entry, the tested form may be a part): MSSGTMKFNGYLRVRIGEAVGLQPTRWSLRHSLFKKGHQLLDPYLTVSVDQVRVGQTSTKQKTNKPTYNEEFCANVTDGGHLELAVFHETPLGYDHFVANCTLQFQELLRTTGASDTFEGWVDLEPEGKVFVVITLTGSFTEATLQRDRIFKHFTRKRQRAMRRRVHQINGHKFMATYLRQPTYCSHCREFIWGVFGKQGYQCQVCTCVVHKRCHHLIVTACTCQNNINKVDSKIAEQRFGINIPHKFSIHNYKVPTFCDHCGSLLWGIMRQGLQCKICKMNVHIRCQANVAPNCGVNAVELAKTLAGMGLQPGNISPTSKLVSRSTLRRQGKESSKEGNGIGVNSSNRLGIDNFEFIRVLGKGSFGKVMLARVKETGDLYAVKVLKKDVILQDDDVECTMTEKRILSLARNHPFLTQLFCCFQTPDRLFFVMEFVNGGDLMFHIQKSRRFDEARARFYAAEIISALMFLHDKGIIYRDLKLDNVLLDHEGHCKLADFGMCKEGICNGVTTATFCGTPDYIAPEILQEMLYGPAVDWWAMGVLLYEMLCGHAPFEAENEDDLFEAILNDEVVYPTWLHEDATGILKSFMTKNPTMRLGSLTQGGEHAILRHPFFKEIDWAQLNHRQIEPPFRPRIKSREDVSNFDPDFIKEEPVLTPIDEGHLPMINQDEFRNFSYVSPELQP

[20] = target: Dual specificity protein kinase CLK3 (Homo sapiens) (UniProt P49761); assay: Binding affinity to wild-type human full length CLK3 (M1 to R490 residues) expressed in bacterial expression system assessed as residual binding level at 1 uM by Kinomescan method relative to control; method in brief: as §1
Chain of Dual specificity protein kinase CLK3 (Homo sapiens) (P49761 whole entry, looked up, the tested form may be a part): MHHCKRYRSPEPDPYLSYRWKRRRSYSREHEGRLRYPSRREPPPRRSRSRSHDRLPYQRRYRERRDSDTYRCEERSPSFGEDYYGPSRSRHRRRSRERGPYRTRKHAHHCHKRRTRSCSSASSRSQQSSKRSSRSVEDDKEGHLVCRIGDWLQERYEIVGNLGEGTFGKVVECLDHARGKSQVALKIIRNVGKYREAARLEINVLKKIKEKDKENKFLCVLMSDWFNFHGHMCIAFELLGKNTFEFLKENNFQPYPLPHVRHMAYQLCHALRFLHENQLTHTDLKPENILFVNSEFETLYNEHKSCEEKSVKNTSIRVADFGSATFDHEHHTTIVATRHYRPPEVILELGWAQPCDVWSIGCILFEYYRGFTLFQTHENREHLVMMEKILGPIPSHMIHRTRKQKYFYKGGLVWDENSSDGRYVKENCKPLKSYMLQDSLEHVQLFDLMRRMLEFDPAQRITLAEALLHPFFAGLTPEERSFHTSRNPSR

[21] = target: T1, Platelet-derived growth factor receptor alpha; assay: Inhibition of PDGFRalpha in human EOL-1 cells assessed as decrease in ERK1/2 phosphorylation at T202/Y204 residues up to 300 nM after 2 hrs by Western blot analysis; type: cell-based

Question: For `Cc1ccc(NC(=O)c2ccc(CN(CCN(C)C)C(=O)c3cccnc3)cc2)cc1Nc1nccc(-c2cccnc2)n1`, which Activity [1] is on record?
Answer: 69%

Question: And the Activity [2]?
Answer: 77%

Question: And the Activity [3]?
Answer: 88%

Question: And the Activity [4]?
Answer: 93%

Question: What about the Activity [5] of the same molecule?
Answer: 85%

Question: And the Activity [6]?
Answer: 94%

Question: What about the AUC(0-t) [7] of the same molecule?
Answer: 103 ng·h/mL

Question: What about the Activity [8] of the same molecule?
Answer: 100%

Question: And the Activity [9]?
Answer: 100%

Question: And the Activity [10]?
Answer: 100%

Question: And the Activity [11]?
Answer: 89%

Question: And the inhibition [12]?
Answer: Dose-dependent effect

Question: What about the Activity [13] of the same molecule?
Answer: 100%

Question: And the Activity [14]?
Answer: 86%

Question: And the Tmax [15]?
Answer: 1.5 h

Question: And the Activity [16]?
Answer: 87%

Question: And the Activity [17]?
Answer: 100%

Question: What about the Activity [18] of the same molecule?
Answer: 90%

Question: What about the Activity [19] of the same molecule?
Answer: 86%

Question: And the Activity [20]?
Answer: 94%

Question: What about the inhibition [21] of the same molecule?
Answer: Active
